Source: ChEMBL document CHEMBL4725492, “Dioxane-Linked Amide Derivatives as Novel Bacterial Topoisomerase Inhibitors against Gram-Positive Staphylococcus aureus” (ACS Med Chem Lett, 2020)
Converted amounts (≈) assume the structure as drawn. The source made the active and inactive calls. No cut-off for these calls is given here.

Tested on: Staphylococcus aureus
Assay: Antibacterial activity against Staphylococcus aureus USA300 by CLSI based agar dilution method
Format: functional
Settings: not given

Row | SMILES | MIC
1 | COc1ccc2nccc(CC[C@H]3OC[C@H](NC(=O)C4(C)CCCCC4)CO3)c2c1 | > 64 µg/mL
2 | COc1ccc2nccc(CC[C@H]3OC[C@H](NC(=O)[C@H]4CC[C@H](O)CC4)CO3)c2c1 | > 64 µg/mL
3 | COc1ccc2nccc(CC[C@H]3OC[C@H](NC(=O)CC4CCCCC4)CO3)c2c1 | > 64 µg/mL
4 | COc1ccc2nccc(CC[C@H]3OC[C@H](NC(=O)c4ccccc4)CO3)c2c1 | 8 µg/mL (≈ 20.4 µM)
5 | COc1ccc2nccc(CC[C@H]3OC[C@H](NC(=O)[C@H]4CC[C@@H](O)CC4)CO3)c2c1 | > 64 µg/mL
6 | COc1ccc2nccc(CC[C@H]3OC[C@H](NC(=O)C4COc5ccccc5O4)CO3)c2c1 (stereo partly specified) | > 64 µg/mL
7 | COc1ccc2nccc(CC[C@H]3OC[C@H](NC(=O)C4CCCCC4)CO3)c2c1 | 8 µg/mL (≈ 20.1 µM)
8 | COc1ccc2nccc(CC[C@H]3OC[C@H](NC(=O)C4CCNCC4)CO3)c2c1 | > 64 µg/mL
9 | COc1ccc2nccc(CC[C@H]3OC[C@H](NC(=O)c4ccc5c(c4)OCCO5)CO3)c2c1 | 1 µg/mL (≈ 2.22 µM)
10 | COc1ccc2nccc(CC[C@H]3OC[C@H](NC(=O)C4CCN(C)CC4)CO3)c2c1 | > 64 µg/mL
11 | COc1ccc2nccc(CC[C@H]3OC[C@H](NC(=O)C4COc5ccccc5C4)CO3)c2c1 (stereo partly specified) | > 64 µg/mL
12 | COc1ccc(C(=O)N[C@H]2CO[C@H](CCc3ccnc4ccc(OC)cc34)OC2)cc1 | 8 µg/mL (≈ 18.9 µM)
13 | COc1ccc2nccc(CC[C@H]3OC[C@H](NC(=O)c4ccc(C#N)cc4)CO3)c2c1 | > 8 µg/mL
14 | COc1ccc2nccc(CC[C@H]3OC[C@H](NC(=O)c4ccccn4)CO3)c2c1 | > 256 µg/mL
15 | COc1ccc2nccc(CC[C@H]3OC[C@H](NC(=O)[C@H]4CC[C@@H](N)CC4)CO3)c2c1 | > 64 µg/mL

Molecular target: T1, DNA gyrase (Staphylococcus aureus) (UniProt P0A0K8+P20831)
Assay: Inhibition of Staphylococcus aureus DNA gyrase assessed as single-strand break at 20 uM using relaxed pBR322 as substrate by ethidium bromide-based gel electrophoresis
Format: protein-complex assay
Settings: not given
Procedure, shortened: (§1)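 S. aureus gyrase-mediated DNA cleavage: compound was incubated with enzyme and DNA, and products were resolved on an ethidium-stained gel into negatively supercoiled, nicked (single-strand break) and linear (double-strand break) forms. Lane fluorescence was corrected for differential band emission. Percent of each form was calculated, and enzyme-only cleavage was subtracted. Concentrations spanned 0.1 nM–200 μM, with a 20 μM single-point screen. Results are mean ± SD or range.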

Row | SMILES | inhibition
16 | COc1ccc2nccc(CC[C@H]3OC[C@H](NC(=O)c4ccc5c(c4)OCCO5)CO3)c2c1 | Active

Molecular target: DNA topoisomerase 2-alpha (Homo sapiens, UniProt P11388)
Assay: Inhibition of human topoisomerase 2alpha
Settings: not given
Procedure, shortened: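 Human topoisomerase IIα decatenation activity was tested at a single concentration of 100 μM and reported as percent inhibition.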

Row | SMILES | inhibition (INH)
17 | COc1ccc(C(=O)N[C@H]2CO[C@H](CCc3ccnc4ccc(OC)cc34)OC2)cc1 | Not Active

Molecular target: T1, DNA gyrase (Staphylococcus aureus)
Assay: Inhibition of Staphylococcus aureus DNA gyrase assessed as single-strand break using relaxed pBR322 as substrate by ethidium bromide-based gel electrophoresis
Format: protein-complex assay
Settings: not given
Procedure, shortened: as §1

Row | SMILES | inhibition
18 | COc1ccc2nccc(CC[C@H]3OC[C@H](NC(=O)c4ccc5c(c4)OCCO5)CO3)c2c1 | Dose-dependent effect

Molecular target: T1, DNA gyrase (Staphylococcus aureus)
Assay: Inhibition of Staphylococcus aureus DNA gyrase assessed as single-strand break at 100 to 200 uM using relaxed pBR322 as substrate by ethidium bromide-based gel electrophoresis
Format: protein-complex assay
Settings: dose microM 100-200
Procedure, shortened: as §1

Row | SMILES | inhibition
19 | O=c1ccc2ncc(=O)n3c2n1C[C@H]3CN1CCC(NCc2cc3c(cn2)OCCC3)CC1 | Active

Molecular target: T1, DNA gyrase (Staphylococcus aureus)
Assay: Inhibition of Staphylococcus aureus DNA gyrase assessed as double-strand break at 20 uM using relaxed pBR322 as substrate by ethidium bromide-based gel electrophoresis
Format: protein-complex assay
Settings: not given
Procedure, shortened: as §1

Row | SMILES | inhibition
20 | COc1ccc2nccc(CC[C@H]3OC[C@H](NC(=O)c4ccc5c(c4)OCCO5)CO3)c2c1 | inactive

Molecular target: DNA gyrase (Staphylococcus aureus, UniProt P0A0K8+P20831)
Assay: Inhibition of Staphylococcus aureus DNA gyrase using relaxed pBR322 as substrate by gel electrophoresis
Format: protein-complex assay
Settings: not given

Row | SMILES | IC50
21 | COc1ccc2nccc(CC[C@H]3OC[C@H](NC(=O)c4ccc5c(c4)OCCO5)CO3)c2c1 | 3.7 µM
22 | COc1ccc(C(=O)N[C@H]2CO[C@H](CCc3ccnc4ccc(OC)cc34)OC2)cc1 | 3.9 µM

Molecular target: T1, DNA gyrase (Staphylococcus aureus)
Assay: Inhibition of Staphylococcus aureus DNA gyrase assessed as double-strand break at 100 uM using relaxed pBR322 as substrate by ethidium bromide-based gel electrophoresis
Format: protein-complex assay
Settings: not given
Procedure, shortened: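 Gyrase-mediated DNA cleavage reactions with test agent across 0.1–100 μM. Products were resolved on ethidium-stained gels into negatively supercoiled, nicked and linear forms. DSBs were taken as percent of total lane fluorescence in the linear band, correcting for the different emission of supercoiled versus linear and nicked DNA. Cleavage in enzyme-only controls was subtracted.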

Row | SMILES | inhibition
23 | O=C(O)c1cn(C2CC2)c2cc(N3CCNCC3)c(F)cc2c1=O | Active

Molecular target: T1, DNA gyrase (Staphylococcus aureus)
Assay: Inhibition of Staphylococcus aureus DNA gyrase assessed as double-strand break at upto 100 uM using relaxed pBR322 as substrate by ethidium bromide-based gel electrophoresis
Format: protein-complex assay
Settings: dose microM <=100
Procedure, shortened: as §1

Row | SMILES | inhibition
24 | COc1ccc2nccc(CC[C@H]3OC[C@H](NC(=O)c4ccc5c(c4)OCCO5)CO3)c2c1 | inactive

Molecular target: Topoisomerase IV (Staphylococcus aureus, UniProt P0C1S7+P0C1U9)
Assay: Inhibition of Staphylococcus aureus topoisomerase-4 assessed as reduction in decatenation of kinetoplast DNA agarose gel electrophoresis method
Format: protein-complex assay
Settings: not given

Row | SMILES | IC50
25 | COc1ccc2nccc(CC[C@H]3OC[C@H](NC(=O)c4ccc5c(c4)OCCO5)CO3)c2c1 | > 200 µM
26 | COc1ccc(C(=O)N[C@H]2CO[C@H](CCc3ccnc4ccc(OC)cc34)OC2)cc1 | 106 µM

Tested on: Staphylococcus aureus
Assay: Antibacterial activity against Staphylococcus aureus 3527 by CLSI based agar dilution method
Format: functional
Settings: not given

Row | SMILES | MIC
27 | COc1ccc2nccc(CC[C@H]3OC[C@H](NC(=O)C4(C)CCCCC4)CO3)c2c1 | > 64 µg/mL
28 | COc1ccc2nccc(CC[C@H]3OC[C@H](NC(=O)[C@H]4CC[C@H](O)CC4)CO3)c2c1 | > 64 µg/mL
29 | COc1ccc2nccc(CC[C@H]3OC[C@H](NC(=O)CC4CCCCC4)CO3)c2c1 | > 64 µg/mL
30 | COc1ccc2nccc(CC[C@H]3OC[C@H](NC(=O)c4ccccc4)CO3)c2c1 | 4 µg/mL (≈ 10.2 µM)
31 | COc1ccc2nccc(CC[C@H]3OC[C@H](NC(=O)[C@H]4CC[C@@H](O)CC4)CO3)c2c1 | > 64 µg/mL
32 | COc1ccc2nccc(CC[C@H]3OC[C@H](NC(=O)C4COc5ccccc5O4)CO3)c2c1 (stereo partly specified) | > 64 µg/mL
33 | COc1ccc2nccc(CC[C@H]3OC[C@H](NC(=O)C4CCCCC4)CO3)c2c1 | 8 µg/mL (≈ 20.1 µM)
34 | COc1ccc2nccc(CC[C@H]3OC[C@H](NC(=O)C4CCNCC4)CO3)c2c1 | > 64 µg/mL
35 | COc1ccc2nccc(CC[C@H]3OC[C@H](NC(=O)c4ccc5c(c4)OCCO5)CO3)c2c1 | 0.5 µg/mL (≈ 1.11 µM)
36 | COc1ccc2nccc(CC[C@H]3OC[C@H](NC(=O)C4CCN(C)CC4)CO3)c2c1 | > 64 µg/mL
37 | COc1ccc2nccc(CC[C@H]3OC[C@H](NC(=O)C4COc5ccccc5C4)CO3)c2c1 (stereo partly specified) | > 64 µg/mL
38 | COc1ccc(C(=O)N[C@H]2CO[C@H](CCc3ccnc4ccc(OC)cc34)OC2)cc1 | 16 µg/mL (≈ 37.9 µM)
39 | COc1ccc2nccc(CC[C@H]3OC[C@H](NC(=O)c4ccccn4)CO3)c2c1 | > 256 µg/mL
40 | COc1ccc2nccc(CC[C@H]3OC[C@H](NC(=O)[C@H]4CC[C@@H](N)CC4)CO3)c2c1 | > 64 µg/mL

Tested on: Staphylococcus aureus
Assay: Antibacterial activity against Staphylococcus aureus ATCC 29213 by CLSI based agar dilution method
Format: functional
Settings: not given

Row | SMILES | MIC
41 | COc1ccc2nccc(CC[C@H]3OC[C@H](NC(=O)C4(C)CCCCC4)CO3)c2c1 | > 64 µg/mL
42 | COc1ccc2nccc(CC[C@H]3OC[C@H](NC(=O)[C@H]4CC[C@H](O)CC4)CO3)c2c1 | > 64 µg/mL
43 | COc1ccc2nccc(CC[C@H]3OC[C@H](NC(=O)CC4CCCCC4)CO3)c2c1 | > 64 µg/mL
44 | COc1ccc2nccc(CC[C@H]3OC[C@H](NC(=O)c4ccccc4)CO3)c2c1 | 8 µg/mL (≈ 20.4 µM)
45 | COc1ccc2nccc(CC[C@H]3OC[C@H](NC(=O)[C@H]4CC[C@@H](O)CC4)CO3)c2c1 | > 64 µg/mL
46 | COc1ccc2nccc(CC[C@H]3OC[C@H](NC(=O)C4COc5ccccc5O4)CO3)c2c1 (stereo partly specified) | > 64 µg/mL
47 | COc1ccc2nccc(CC[C@H]3OC[C@H](NC(=O)C4CCCCC4)CO3)c2c1 | 8 µg/mL (≈ 20.1 µM)
48 | COc1ccc2nccc(CC[C@H]3OC[C@H](NC(=O)C4CCNCC4)CO3)c2c1 | > 64 µg/mL
49 | COc1ccc2nccc(CC[C@H]3OC[C@H](NC(=O)c4ccc5c(c4)OCCO5)CO3)c2c1 | 1 µg/mL (≈ 2.22 µM)
50 | COc1ccc2nccc(CC[C@H]3OC[C@H](NC(=O)C4CCN(C)CC4)CO3)c2c1 | > 64 µg/mL
51 | COc1ccc2nccc(CC[C@H]3OC[C@H](NC(=O)C4COc5ccccc5C4)CO3)c2c1 (stereo partly specified) | > 64 µg/mL
52 | COc1ccc(C(=O)N[C@H]2CO[C@H](CCc3ccnc4ccc(OC)cc34)OC2)cc1 | 4 µg/mL (≈ 9.47 µM)
53 | COc1ccc2nccc(CC[C@H]3OC[C@H](NC(=O)c4ccc(C#N)cc4)CO3)c2c1 | > 8 µg/mL
54 | COc1ccc2nccc(CC[C@H]3OC[C@H](NC(=O)c4ccccn4)CO3)c2c1 | > 256 µg/mL
55 | COc1ccc2nccc(CC[C@H]3OC[C@H](NC(=O)[C@H]4CC[C@@H](N)CC4)CO3)c2c1 | > 64 µg/mL

Molecular target: Voltage-gated inwardly rectifying potassium channel KCNH2 (Homo sapiens, UniProt Q12809)
Assay: Inhibition of human ERG
Settings: not given

Row | SMILES | IC50
56 | COc1ccc2nccc(CC[C@H]3OC[C@H](NC(=O)c4ccc5c(c4)OCCO5)CO3)c2c1 | > 100 µM

Molecular target: T1, DNA gyrase (Staphylococcus aureus)
Assay: Inhibition of Staphylococcus aureus DNA gyrase assessed as double-strand break at 100 to 200 uM using relaxed pBR322 as substrate by ethidium bromide-based gel electrophoresis
Format: protein-complex assay
Settings: dose microM 100-200
Procedure, shortened: as §1

Row | SMILES | inhibition
57 | O=c1ccc2ncc(=O)n3c2n1C[C@H]3CN1CCC(NCc2cc3c(cn2)OCCC3)CC1 | inactive

Tested on: Staphylococcus aureus
Assay: Antibacterial activity against Staphylococcus aureus D83N by CLSI based agar dilution method
Format: functional
Settings: not given

Row | SMILES | MIC
58 | COc1ccc2nccc(CC[C@H]3OC[C@H](NC(=O)C4(C)CCCCC4)CO3)c2c1 | > 64 µg/mL
59 | COc1ccc2nccc(CC[C@H]3OC[C@H](NC(=O)[C@H]4CC[C@H](O)CC4)CO3)c2c1 | > 64 µg/mL
60 | COc1ccc2nccc(CC[C@H]3OC[C@H](NC(=O)CC4CCCCC4)CO3)c2c1 | > 64 µg/mL
61 | COc1ccc2nccc(CC[C@H]3OC[C@H](NC(=O)c4ccccc4)CO3)c2c1 | > 256 µg/mL
62 | COc1ccc2nccc(CC[C@H]3OC[C@H](NC(=O)[C@H]4CC[C@@H](O)CC4)CO3)c2c1 | > 64 µg/mL
63 | COc1ccc2nccc(CC[C@H]3OC[C@H](NC(=O)C4COc5ccccc5O4)CO3)c2c1 (stereo partly specified) | > 64 µg/mL
64 | COc1ccc2nccc(CC[C@H]3OC[C@H](NC(=O)C4CCCCC4)CO3)c2c1 | 32 µg/mL (≈ 80.3 µM)
65 | COc1ccc2nccc(CC[C@H]3OC[C@H](NC(=O)C4CCNCC4)CO3)c2c1 | > 64 µg/mL
66 | COc1ccc2nccc(CC[C@H]3OC[C@H](NC(=O)c4ccc5c(c4)OCCO5)CO3)c2c1 | > 32 µg/mL
67 | COc1ccc2nccc(CC[C@H]3OC[C@H](NC(=O)C4CCN(C)CC4)CO3)c2c1 | > 64 µg/mL
68 | COc1ccc2nccc(CC[C@H]3OC[C@H](NC(=O)C4COc5ccccc5C4)CO3)c2c1 (stereo partly specified) | > 64 µg/mL
69 | COc1ccc(C(=O)N[C@H]2CO[C@H](CCc3ccnc4ccc(OC)cc34)OC2)cc1 | 32 µg/mL (≈ 75.7 µM)
70 | COc1ccc2nccc(CC[C@H]3OC[C@H](NC(=O)c4ccccn4)CO3)c2c1 | > 256 µg/mL
71 | COc1ccc2nccc(CC[C@H]3OC[C@H](NC(=O)[C@H]4CC[C@@H](N)CC4)CO3)c2c1 | > 64 µg/mL
